MC4R antag cAMP: blocks human MC4R cAMP signaling | P32245 | MC4R-expressing cells, MTII-stimulated cAMP, LANCE TR-FRET | inhibition, % at 6.5 µM | 360,000 tested, 0.48% active | AID 540295;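 active = inhibition above its plate's cutoff, the mean of tested wells on that plate plus 3 SD, cut at about 29% in these data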;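 note: 0% = Melanotan II alone and 100% = Melanotan II plus saturating MCL0020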
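Material: human MC4R-expressing U2OS cells. Probe or stimulus: Melanotan II challenge. Dosing: 6.5 µM single dose. Times: 30-min compound, 1-h challenge, 1-h detection, room temperature. Technique: TR-FRET with Eu-cAMP and labeled anti-cAMP, 671 nm. Replication: singlicate.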
TAAR1 antagonist: human TAAR1 antagonism. CHO RD-HGA16 TAAR1, Fluo-8 calcium fluorescence, antagonist. Q96RJ0. inhibition, % at 3 µM. 360,000 tested, 1.5% active;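 active = inhibition above a per-plate cutoff, the mean inhibition of test compounds on that plate plus 3 SD, cut at about 49% in these data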;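 note: 0% = DMSO plus EC80 beta-PEA response and 100% = DMSO alone without agonist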
Target sequence (Q96RJ0 whole entry, looked up): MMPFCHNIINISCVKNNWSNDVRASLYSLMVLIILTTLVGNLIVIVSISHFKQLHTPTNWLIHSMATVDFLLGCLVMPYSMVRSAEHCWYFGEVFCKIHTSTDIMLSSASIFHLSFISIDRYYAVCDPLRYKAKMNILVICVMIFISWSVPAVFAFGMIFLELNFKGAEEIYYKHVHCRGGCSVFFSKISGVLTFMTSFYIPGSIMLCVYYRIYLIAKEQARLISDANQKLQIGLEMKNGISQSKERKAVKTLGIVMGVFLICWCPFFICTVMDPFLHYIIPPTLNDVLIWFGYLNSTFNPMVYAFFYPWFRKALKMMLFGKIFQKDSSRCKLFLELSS
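Assay system: RD-HGA16 CHO cells with stable hTAAR1 and Gα16 / Reagent: EC80 β-phenethylamine stimulus / Doses: 3 µM, single point / Timing: dye loading 75 min at 37 °C, then 30 min room temperature / Measured by: Fluo-8 intracellular calcium dye fluorescence, real-time kinetic reads / Controls: vehicle wells and EC80 agonist wells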
TAAR1 ag: human TAAR1 agonism; AID 624467; Q96RJ0; CHO RD-HGA16 TAAR1, Fluo-8 calcium fluorescence; vehicle wells 0%, saturating PEA agonist 100%; activation, % at 3 µM; 360,000 tested, 0.99% active;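 active = activation above the mean activation of all test compounds in the run plus 3 SD, cut at about 38% in these data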
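System: CHO-derived RD-HGA16 cells with stable Gα16 and human TAAR1 / Times: 17-24 h plating, Fluo-8 75 min 37 °C, 30 min RT / Technique: calcium-sensitive Fluo-8 signal, excitation 470-495, emission 515-575 nm / Measure: % activation relative to PEA EC100 response / Benchmarks: DMSO and PEA EC100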
m5-HT2A agonist: mouse HTR2A agonism via beta-arrestin recruitment | 360,000 tested, 0.66% active | activation, % at 7.6 µM | CHO-K1 mHTR2A beta-arrestin complementation, luminescence; percent of 30 µM serotonin response | P35363;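 active = activation above a run cutoff, the mean activation of all tested compounds plus 3 SD, cut at about 14% in these data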;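 note: 0% = plate median of compound wells and 100% = 30 µM serotonin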
MC4R barr agon: activates human MC4R beta-arrestin recruitment; P32245; activation, % at 8.9 µM; 360,000 tested, 0.98% active; U2OS MC4R beta-arrestin complementation, luminescence; percent of melanotan II response, DMSO zero;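 active = activation above a per-plate cutoff, the mean activation of sample wells on that plate plus 3 SD, cut at about 8% in these data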
Beta2AR agonist: activates human beta-2 adrenergic receptor causing internalization. P07550. response, % (concentration not given with the values). 340,000 tested, 0.43% active. Am2.2-beta2AR cells, FAP receptor internalization, flow cytometry;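 active = response above a set limit, near 3 SD of response in nonfluorescent compounds, cut at about 42% in these data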
Target sequence (P07550 whole entry, looked up): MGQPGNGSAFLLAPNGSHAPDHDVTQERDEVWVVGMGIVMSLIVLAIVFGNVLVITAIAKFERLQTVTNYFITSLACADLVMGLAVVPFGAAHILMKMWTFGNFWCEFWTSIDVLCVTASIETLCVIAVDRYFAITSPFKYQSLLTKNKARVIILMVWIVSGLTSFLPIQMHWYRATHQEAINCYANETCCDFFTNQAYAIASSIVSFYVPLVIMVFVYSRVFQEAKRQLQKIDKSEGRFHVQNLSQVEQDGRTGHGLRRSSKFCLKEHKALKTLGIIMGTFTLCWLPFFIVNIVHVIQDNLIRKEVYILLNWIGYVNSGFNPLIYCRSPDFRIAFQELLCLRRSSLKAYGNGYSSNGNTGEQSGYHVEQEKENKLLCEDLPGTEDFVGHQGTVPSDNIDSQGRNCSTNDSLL
Beta2AR ag CP1: activates human beta-2 adrenergic receptor; shares compounds with Beta2AR agonist; Am2.2-beta2AR cells, FAP surface receptor, flow cytometry; hits give low values; percent response (surface receptor), % at 10 µM; 1,100 tested, 25% active;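 active = surface receptor percent response at or below 58%, roughly 3 SD from nonfluorescent compounds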
B2AR FAP counter: flagged in Am2.2 fluorescence counterscreen for beta-2AR agonists. shares compounds with Beta2AR agonist. Am2.2 cells, FAP fluorogen flow cytometry; hits give low values. calls only at 10 µM. 1,100 tested, under 10 active;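 active = percent response below a set limit in fluorescence channel 1 and below 50% in channel 8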
* hit, by the source's call; i = inactive; x = not tested or not shown; + = active, no number; ! = a repeat was not active. A selection: hits, their analogues and other compounds. The true share with any hit is near 4.3%.

SMILES	MC4R antag cAMP	TAAR1 antagonist	TAAR1 ag	m5-HT2A agonist	MC4R barr agon	Beta2AR agonist	Beta2AR ag CP1	B2AR FAP counter
Cc1ccc(OCCn2c(=S)[nH]c3ccccc32)c(C(C)C)c1	-2.3	24.4	1.8	3.8	5.8	69.0*	106.3	i
COC(=O)[C@H](Cc1ccccc1)N1CC=CS1(=O)=O	x	-9.5	0.8	x	x	x	x	x
CSc1nnc(C)c(/C=C/Nc2ccc(F)cc2)n1	1.8	32.0	67.7*	-2.2	-2.0	-1.1	x	x
CN(C)c1ccc(C(=O)OCC(=O)Nc2ccc(S(N)(=O)=O)cc2)cc1	-1.8	17.2	11.8	2.0	-0.9	47.5*	83.4	i
COc1ccccc1NC(=O)CSc1nccc(=O)[nH]1	-3.8	x	x	1.2	-2.1	0.2	x	x
COC(=O)Cc1ccc(OC2(C)CCN(Cc3ccc(-c4ccccn4)cc3)C2)cc1 (configuration not stated)	8.0	-32.9	2.7	9.5	1.6	x	x	x
COc1cc(CNCCO)cc(Cl)c1OCc1ccccc1Cl	19.5	-8.4	14.4	-3.2	1.0	48.1*	99.2	i
CN(C(=O)c1ccc(NC(=O)Cc2cccc(NC(=O)C3CCN(C(=O)C4CCCC4)CC3)c2)cc1)C1CC1	4.3	-16.9	1.3	-4.8	-1.3	-5.2	132.0	i
Nn1c(SCc2cn3ccccc3n2)nnc1-c1ccncc1	1.4	-8.8	-0.3	4.8	2.5	45.3*	105.3	i
O=C(COc1ccc(S(=O)(=O)N2CCOCC2)cc1)Nc1ccc(Cl)c(C(F)(F)F)c1	-0.6	36.5	19.6	-5.0	2.3	-3.5	114.1	i
CCCNC(C)C(=O)Nc1ccccc1C (configuration not stated)	2.1	-7.0	1.0	0.3	-1.3	-2.9	114.5	i
CCC(=O)N1CCC1(C)C(=O)Nc1ccc(C)c(C)c1 (configuration not stated)	17.7	-15.1	6.0	-1.2	1.9	x	x	x
COc1ccc(NC(=S)N/N=C/c2cccn2Cc2ccc(F)cc2Cl)cc1	14.8	18.7	-2.2	-2.9	0.7	-4.9	x	x
COC(=O)CC#C[C@H](C)[C@@H](NS(=O)(=O)c1ccc([N+](=O)[O-])cc1)C(C)(C)C	x	-6.1	-1.5	x	x	x	x	x
CCOc1ccc(CCNC(=O)CCCn2nc(C)c3c(C)n(-c4ccccc4)nc3c2=O)cc1	-0.2	-20.4	-1.7	0.2	-1.3	-5.7	x	x
Cc1ccc(C(=O)Nc2cccc(C(F)(F)F)c2)cc1NC(=O)c1csc(-c2ccncc2)n1	21.7	x	x	-3.6	-0.6	90.6*	36.3*!	+!
CN(c1ccc(Cl)cc1)S(=O)(=O)c1nnc(NC(=O)C(C)(C)C)s1	4.8	-6.3	0.0	0.8	2.1	-1.4	x	x
O=C(CCS(=O)(=O)c1ccccc1)NC1CCCCC1	0.7	-20.8	1.8	-2.2	-3.2	4.8	x	x
Cc1ccc(/C(=N/Nc2ncnc3ccccc23)C(=O)O)cc1	11.2	5.2	2.7	3.3	1.2	2.2	93.6	i
CCN1CCN(C(=O)c2cc3c(s2)-c2ccccc2S(=O)(=O)C3)CC1	-5.6	-8.6	1.6	-3.7	-1.1	3.8	x	x
Cc1ccc(OCc2cc(C(=O)NC3CCc4ccccc43)no2)cn1 (configuration not stated)	1.9	2.6	19.6	0.4	-3.3	-2.9	121.9	i
CCSc1n[nH]c(=O)n1C	x	-35.8	1.0	x	x	x	x	x
CCOC(=O)C1=CCC(c2ccc(C#N)cc2)N(S(=O)(=O)c2ccc(C)cc2)C1 (configuration not stated)	x	14.0	2.3	-6.5	x	x	x	x
Cc1cc(-c2ccccc2)nc(SCC(=O)N2CCCC2)n1	-6.4	-0.3	-0.2	-0.1	-2.5	-18.9	115.3	i
COc1cc(C(=O)NCC(=O)OCC(=O)c2ccc[nH]2)cc(OC)c1OC	-0.3	-14.0	12.8	-1.6	-0.9	-4.7	x	x
SMILES	MC4R antag cAMP	TAAR1 antagonist	TAAR1 ag	m5-HT2A agonist	MC4R barr agon	Beta2AR agonist	Beta2AR ag CP1	B2AR FAP counter
COc1ccc(C2/C=C\CN(Cc3ccc(N(C)C)cc3)CC(=O)N2Cc2ccc(F)cc2)cc1 (configuration not stated)	6.8	30.9	9.2	1.9	-0.6	97.4*	27.1*	i
COc1ccc(Sc2cccc3c2S(=O)(=O)N(C2CC2)C[C@@H](COCc2ccccc2)O3)cc1OC	x	6.2	1.6	x	x	x	x	x
CC(C)c1nnc(NC(=O)CCS(=O)(=O)c2nc(-c3cccs3)cc(C(F)(F)F)n2)s1	-7.2	-4.5	16.1	-3.0	-1.5	96.7*	54.8*	i
CCOc1c(Cl)cc(C(=O)Nc2ccccc2-c2ccccc2)cc1Cl	5.7	-7.3	9.8	-0.8	0.1	-1.0	x	x
COc1cc(-c2cc(N)n(S(=O)(=O)c3ccccc3)n2)cc(OC)c1OC	4.3	-0.1	-1.7	-2.7	-1.5	61.7*	98.4	i
Cc1ccc(S(=O)(=O)N2CCCC2C(=O)NCCc2nc3ccccc3[nH]2)cc1 (configuration not stated)	-1.8	9.3	3.3	0.2	1.7	49.8*	117.5	i
O=C(COc1ccc(S(=O)(=O)N2CCOCC2)cc1)Nc1ccc2c(c1)OCCO2	2.4	-15.6	6.1	1.9	-2.7	5.0	85.4	i
COc1ccc(CSCCNC(=S)Nc2ccccc2)cc1Cl	0.0	15.5	1.6	-5.3	-0.1	4.1	x	x
O=[N+]([O-])c1ccc(O)c(-c2cc(C(F)(F)F)nc(-c3ccccc3)n2)c1	14.2	13.8	11.2	6.1	0.8	47.7*	81.4	i
COC(=O)c1ccc(COc2cc(O)c3c(c2)OC(C)(C)CC3=O)cc1	0.5	15.6	1.7	-4.1	-1.5	45.5*	106.0	i
O=C1/C(=C/c2ccccc2F)SC(=S)N1CCC(=O)N1CCCCC1CCO (configuration not stated)	9.0	-9.8	8.8	0.3	-0.2	-1.6	x	x
COC(=O)c1ccccc1NC(=O)COc1ccc(S(=O)(=O)N2CCCC2)cc1C	10.0	4.1	1.9	-2.8	-1.8	4.8	99.3	i
CN(C(=O)CCc1cn(C)c2ccccc12)c1ccc(Oc2cccnc2)cc1	x	24.2	-2.3	x	x	x	x	x
CCCCCC(=O)N1C[C@@H](n2cc(-c3ccc(F)cc3)nn2)[C@H](O)C[C@@H]1c1ccc(C)cc1	15.1	28.7	-0.7	-5.6	5.9	x	x	x
NC(=S)n1[nH]c(-c2ccc([N+](=O)[O-])cc2)c(N=Nc2ccc(Cl)cc2)c1=O	17.3	x	x	1.3	-3.3	2.4	103.3	i
O=C(NCCN1CCN(c2ccccc2)CC1)c1ccccc1F	-1.2	-4.5	0.7	0.1	-1.9	0.8	x	x
CCn1nnc(NC(=S)NC(=O)c2ccc(-c3cccc(Cl)c3)o2)n1	10.2	8.5	3.3	-6.7	-4.0	-4.3	147.7	i
